According to ChEMBL document CHEMBL1145471, “Small molecule regulators of autophagy identified by an image-based high-throughput screen” (Proc Natl Acad Sci U S A, 2007):
Calls of active or inactive are those of the source. The rule behind the calls is not given here.

Tests used:
[1] = test system: H4; assay: Increase in light chain 3-GFP+ autophagosome vesicle area per cell in human H4 cells at 5.1 uM after 24 hrs by high throughput fluorescence microscopy relative to control; format: functional
Procedure, shortened: (§1)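 H4 cells stably expressing LC3-GFP, seeded in 96-well plates and exposed to compound for 24 h; screening concentrations were 3–12 μM, with rapamycin 0.22 μM and bafilomycin A1 0.40 μM. Cells fixed in 4% paraformaldehyde and stained with 3 μg/ml DAPI. Number, size and intensity of LC3-GFP spots measured by high-throughput fluorescence microscopy and expressed as percent of DMSO-treated wells. Rapamycin was the positive control. Triplicate wells, mean ± SD; experiments repeated three times.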

[2] = test system: H4; assay: Increase in light chain 3-GFP+ autophagosome vesicle number per cell in human H4 cells at 5.1 uM after 24 hrs by high throughput fluorescence microscopy relative to control; format: functional
Procedure, shortened: (§2)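 H4 cells stably expressing LC3-GFP were grown in DMEM with 10% FBS and 2 mM L-glutamine at 37°C, 5% CO2. They were exposed to each compound for 24 h, with DMSO as negative and rapamycin as positive control. Cells were then fixed in 4% paraformaldehyde and stained with 3 μg/ml DAPI. High-throughput fluorescence imaging scored LC3-GFP spot number, size and intensity, expressed relative to DMSO. Mean ± SD of triplicates; experiments repeated three times.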

[3] = test system: H4; assay: Increase in light chain 3-GFP+ autophagosome vesicle intensity per cell in human H4 cells at 5.1 uM after 24 hrs by high throughput fluorescence microscopy relative to control; format: functional; procedure, shortened: as §2
[4] = test system: H4; assay: Induction of light chain 3-GFP level in human H4 cells at 5.1 uM after 24 hrs by high throughput fluorescence microscopy relative to control; format: functional
Procedure, shortened: (§3)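 H4 cells stably expressing LC3-GFP, grown in DMEM with 10% FBS, penicillin/streptomycin and 2 mM L-glutamine at 37°C, 5% CO2. Cells were seeded in 96-well plates and exposed to library compounds at 3–12 μM for 24 h, then fixed in 4% paraformaldehyde and stained with 3 μg/ml DAPI. LC3-GFP spot number, size and intensity were measured by high-throughput fluorescence microscopy and expressed relative to DMSO. Triplicates, mean ± SD.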

[5] = test system: H4; assay: Effect on FYVE-RFP+ vesicle intensity per cell in human H4 cells after 2 hrs relative to control; format: functional; set-up: concentration or dose not given beside the values
Procedure, shortened: (§4)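 H4 cells stably expressing FYVE-RFP (H4-FYVE), grown in DMEM with 10% FBS, penicillin/streptomycin and 2 mM L-glutamine at 37°C, 5% CO2, seeded in 96-well plates and exposed to compound. Fixed in 4% paraformaldehyde, nuclei stained with 3 μg/ml DAPI, FYVE-RFP+ vesicles quantified by high-throughput fluorescence microscopy against DMSO control. Triplicate wells, mean ± SD.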

[6] = test system: H4; assay: Effect on FYVE-RFP+ vesicle intensity per cell in human H4 cells after 4 hrs relative to control; format: functional; set-up: concentration or dose not given beside the values; procedure, shortened: as §4
[7] = test system: H4; assay: Effect on FYVE-RFP+ vesicle intensity per cell in human H4 cells after 8 hrs relative to control; format: functional; set-up: concentration or dose not given beside the values; procedure, shortened: as §4
[8] = test system: H4; assay: Increase in long-lived protein degradation in human H4 cells after 1 hr relative to control; format: functional; set-up: concentration or dose not given beside the values
[9] = test system: H4; assay: Increase in long-lived protein degradation in human H4 cells after 2 hrs relative to control; format: functional; set-up: concentration or dose not given beside the values
[10] = test system: H4; assay: Increase in long-lived protein degradation in human H4 cells after 4 hrs relative to control; format: functional; set-up: concentration or dose not given beside the values
[11] = test system: H4; assay: Increase in long-lived protein degradation in human H4 cells after 24 hrs relative to control; format: functional; set-up: concentration or dose not given beside the values
[12] = test system: H4; assay: Increase in ratio of light chain 3 subunit 2 to light chain 3 subunit 1 in human H4 cells at 8.3 uM after 4 hrs by Western blot; format: functional, cell-based
Procedure, shortened: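 H4 cells were treated with each compound for 4 h, then lysed. Lysates were immunoblotted with anti-LC3 antibody, with actin as loading control. LC3II and LC3I bands were compared as an LC3II/LC3I ratio.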

[13] = test system: H4; assay: Reduction of poly(Q) level in human H4 cells expressing EGFP-Q79-HA after 24 hrs; format: functional, cell-based
Procedure, shortened: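 H4 cells were transiently transfected with an EGFP-Q79-HA expression vector. The medium was replaced 6 h after transfection and compounds were added. Poly(Q) was detected with anti-HA antibody.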

[14] = test system: H4; assay: Increase in light chain 3-GFP+ autophagosome vesicle area per cell in human H4 cells at 8.3 uM after 24 hrs by high throughput fluorescence microscopy relative to control; format: functional; procedure, shortened: as §1
[15] = biological target: Serine/threonine-protein kinase mTOR (Homo sapiens, UniProt P42345); assay: Effect on mTOR phosphorylation in human H4 cells at 8.3 uM after 4 hrs; format: cell-based
Procedure, shortened: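 H4 cells exposed to compound for 4 h. Lysates analysed by Western blot with anti-phospho and anti-total mTOR antibodies, with actin as loading control. Rapamycin served as reference.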

[16] = test system: H4; assay: Increase in light chain 3-GFP+ autophagosome vesicle number per cell in human H4 cells at 8.3 uM after 24 hrs by high throughput fluorescence microscopy relative to control; format: functional; procedure, shortened: as §2
[17] = test system: H4; assay: Increase in light chain 3-GFP+ autophagosome vesicle intensity per cell in human H4 cells at 8.3 uM after 24 hrs by high throughput fluorescence microscopy relative to control; format: functional; procedure, shortened: as §2
[18] = test system: H4; assay: Increase in FYVE-RFP+ vesicle intensity per cell in human H4 cells after 2 hrs relative to control; format: functional; set-up: concentration or dose not given beside the values; procedure, shortened: as §4
[19] = test system: H4; assay: Increase in FYVE-RFP+ vesicle intensity per cell in human H4 cells after 4 hrs relative to control; format: functional; set-up: concentration or dose not given beside the values; procedure, shortened: as §4
[20] = test system: H4; assay: Increase in FYVE-RFP+ vesicle intensity per cell in human H4 cells after 8 hrs relative to control; format: functional; set-up: concentration or dose not given beside the values; procedure, shortened: as §4
[21] = test system: H4; assay: Induction of light chain 3-GFP level in human H4 cells at 8.3 uM after 24 hrs by high throughput fluorescence microscopy relative to control; format: functional; procedure, shortened: as §3
[22] = test system: H4; assay: Increase in light chain 3-GFP+ autophagosome vesicle area per cell in human H4 cells at 5.8 uM after 24 hrs by high throughput fluorescence microscopy relative to control; format: functional; procedure, shortened: as §1
[23] = test system: H4; assay: Increase in light chain 3-GFP+ autophagosome vesicle number per cell in human H4 cells at 5.8 uM after 24 hrs by high throughput fluorescence microscopy relative to control; format: functional; procedure, shortened: as §2
[24] = test system: H4; assay: Increase in light chain 3-GFP+ autophagosome vesicle intensity per cell in human H4 cells at 5.8 uM after 24 hrs by high throughput fluorescence microscopy relative to control; format: functional; procedure, shortened: as §2
[25] = test system: H4; assay: Induction of light chain 3-GFP level in human H4 cells at 5.8 uM after 24 hrs by high throughput fluorescence microscopy relative to control; format: functional; procedure, shortened: as §3
[26] = test system: H4; assay: Increase in light chain 3-GFP+ autophagosome vesicle area per cell in human H4 cells at 2.1 uM after 24 hrs by high throughput fluorescence microscopy relative to control; format: functional
[27] = test system: H4; assay: Increase in light chain 3-GFP+ autophagosome vesicle number per cell in human H4 cells at 2.1 uM after 24 hrs by high throughput fluorescence microscopy relative to control; format: functional; procedure, shortened: as §2
[28] = test system: H4; assay: Increase in light chain 3-GFP+ autophagosome vesicle intensity per cell in human H4 cells at 2.1 uM after 24 hrs by high throughput fluorescence microscopy relative to control; format: functional
[29] = test system: H4; assay: Induction of light chain 3-GFP level in human H4 cells at 2.1 uM after 24 hrs by high throughput fluorescence microscopy relative to control; format: functional

SMILES	Activity [5]	Activity [6]	Activity [7]	Activity [8]	Activity [9]	Activity [10]	Activity [11]	further results
CC[C@H](C)[C@H](NS(=O)(=O)c1cccc2ccccc12)C(=O)N[C@H](C=O)Cc1c[nH]c2ccccc12	89.37%	64.1%	62.34%	134.83%	136.94%	117.24%	9.4%	Activity [1]: 172.38%; Activity [2]: 151.1%; Activity [3]: 199.27%; Activity [4]: 124.74%
CN1CCN(CCCN2c3ccccc3Sc3ccc(C(F)(F)F)cc32)CC1 [TRIFLUOPERAZINE]	–	–	–	76.62%	105.6%	109%	124.78%	Activity [12]: Active; Activity [13]: Dose-dependent effect; Activity [14]: 520.24%; Activity [15]: inactive; Activity [16]: 364.24%; Activity [17]: 1010.35%; Activity [18]: 136.58%; Activity [19]: 111.52%; Activity [20]: 94.28%; Activity [21]: 105.72%
CCN(CC)CCCCCCCCOC(=O)c1cc(OC)c(OC)c(OC)c1	89.59%	74.72%	78.64%	106.69%	124.85%	109.05%	95.47%	Activity [22]: 201.59%; Activity [23]: 170.87%; Activity [24]: 229.5%; Activity [25]: 145.22%
C/C=C/C[C@@H](C)[C@@H](O)[C@H]1C(=O)N[C@@H](CC)C(=O)N(C)CC(=O)N(C)[C@@H](CC(C)C)C(=O)N[C@@H](C(C)C)C(=O)N(C)[C@@H](CC(C)C)C(=O)N[C@@H](C)C(=O)N[C@H](C)C(=O)N(C)[C@@H](CC(C)C)C(=O)N(C)[C@@H](CC(C)C)C(=O)N(C)[C@@H](C(C)C)C(=O)N1C [CYCLOSPORINE]	73.62%	71.69%	55.82%	114.15%	117.39%	101.74%	104.28%	Activity [26]: 181.14%; Activity [27]: 155.88%; Activity [28]: 178.79%; Activity [29]: 159.64%
